Positions count from the first letter of the chain named. Values after ≈ are worked out from the molar mass of the structure shown. Active and inactive are the calls of the source. No cut-off for these calls is given here.
Key:
[1] = molecular target: T1, Cell division protein FtsZ (Escherichia coli K-12) (UniProt P0A9A6); experiment: Stimulation of Escherichia coli FtsZ self-polymerization by microtiter plate-based light scattering assay
T1 sequence (whole entry): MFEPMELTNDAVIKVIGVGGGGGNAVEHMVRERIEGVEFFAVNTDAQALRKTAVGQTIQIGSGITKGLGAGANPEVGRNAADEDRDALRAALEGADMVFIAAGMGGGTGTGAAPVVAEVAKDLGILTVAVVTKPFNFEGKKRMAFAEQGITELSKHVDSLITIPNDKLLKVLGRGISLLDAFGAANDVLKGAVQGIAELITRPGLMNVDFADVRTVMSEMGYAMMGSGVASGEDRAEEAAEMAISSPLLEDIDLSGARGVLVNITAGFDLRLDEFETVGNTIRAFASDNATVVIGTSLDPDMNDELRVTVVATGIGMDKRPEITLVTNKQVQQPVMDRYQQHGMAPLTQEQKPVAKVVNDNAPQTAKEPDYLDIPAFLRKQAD

[2] = molecular target: T2, Cell division protein FtsZ (Staphylococcus aureus, UniProt P0A031); experiment: Binding affinity to Staphylococcus aureus FtsZ expressed in Escherichia coli BL21 (DE3) at 25 degC by fluorescence anisotropy assay; conditions: read-out: Kd
T2 sequence (P0A031 whole entry): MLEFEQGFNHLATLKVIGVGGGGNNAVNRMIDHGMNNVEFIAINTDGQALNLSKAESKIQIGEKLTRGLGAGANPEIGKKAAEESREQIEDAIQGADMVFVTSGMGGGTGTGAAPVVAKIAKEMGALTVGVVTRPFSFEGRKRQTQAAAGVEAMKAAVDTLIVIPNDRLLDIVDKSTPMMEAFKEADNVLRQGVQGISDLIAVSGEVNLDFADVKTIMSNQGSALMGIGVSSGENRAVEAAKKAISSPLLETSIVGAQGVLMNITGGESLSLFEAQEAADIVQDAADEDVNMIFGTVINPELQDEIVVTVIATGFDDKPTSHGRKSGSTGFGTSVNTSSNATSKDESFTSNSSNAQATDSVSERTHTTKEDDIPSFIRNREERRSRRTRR
In short: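 Intrinsic compound fluorescence anisotropy. Compound at 5 μM was titrated with 0–25 μM FtsZ in 50 mM Tris·HCl pH 7.4, 50 mM KCl, 2 mM magnesium acetate. Samples were incubated 5 min at 25 °C, excited at 245 nm with emission at 318 nm, and G-corrected. Runs were in triplicate and averaged. Kd was obtained by nonlinear least-squares fit. SaFtsZ was expressed in E. coli BL21(DE3) and purified by ammonium sulfate, MonoQ and Superdex-200.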

[3] = system: T3, Cell division protein FtsZ (Staphylococcus aureus), P0A031 [G196A]; experiment: Binding affinity to Staphylococcus aureus FtsZ G196A mutant self-polymerization at 10 ug/mL by microtiter plate-based light scattering assay
T3 sequence (whole entry): T2 sequence (P0A031 whole entry) with G196A

[4] = system: Staphylococcus aureus; experiment: Antimicrobial effect against methicillin-sensitive Staphylococcus aureus 8325-4 assessed as changes in MIC measured after 12 incubation cycles by stepwise broth microdilution method relative to initial compound MIC; type: functional, organism-based
In short: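 Stepwise resistance selection. S. aureus 8325-4 at 10⁵ CFU/mL was inoculated into 2-fold increasing compound concentrations and incubated 24 h at 37 °C. Aliquots from the well with the highest concentration still showing growth (2-fold below MIC) seeded a new serial 2-fold dilution plate. This was repeated for multiple cycles, with MIC determined each cycle.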

[5] = molecular target: T1, Cell division protein FtsZ (Escherichia coli K-12); experiment: Binding affinity to Escherichia coli FtsZ at 40 uM by fluorescence anisotropy BoGTPgammaS competition assay
In short: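 Competition with fluorescent BoGTPγS. BoGTPγS (1 μM final) was mixed with 5 μM FtsZ and compound or unlabeled GTP at 0–40 μM. Buffer was 50 mM Tris·HCl pH 7.4, 50 mM KCl, 2 mM magnesium acetate. After 5 min at 25 °C, anisotropy was read at excitation 488 nm and emission 510 nm, in triplicate and averaged.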

[6] = molecular target: T4, Cell division protein FtsZ (Staphylococcus aureus) (UniProt P0A031); experiment: Stimulation of Staphylococcus aureus FtsZ self-polymerization by microtiter plate-based light scattering assay
T4 sequence (whole entry): T2 sequence (P0A031 whole entry)

[7] = system: Staphylococcus aureus; experiment: Antimicrobial effect against 3x10^9 CFU/ml methicillin-sensitive Staphylococcus aureus 8325-4 at 4 to 32 times MIC assessed as incidence of colonies growth measured after 24 incubation by large inoculation approach based drug resistance detection method; type: functional, organism-based
In short: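 Inoculum count checked on nonselective plates. Incubated at 37 °C and examined after 24 h and daily thereafter. Mutation frequency = colonies on selective plates / total bacteria plated.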

[8] = molecular target: T1, Cell division protein FtsZ (Escherichia coli K-12); experiment: Stimulation of Escherichia coli FtsZ assembly at 20 ug/mL by transmission electron microscopy
In short: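 EcFtsZ was polymerized with 20 μg/mL compound (10 μM protein, 1 mM GTP, 10 mM CaCl₂, Tris/KCl/Mg acetate buffer pH 7.4). The reaction was diluted 1:10 in polymerization buffer at room temperature and applied to glow-discharged Formvar/carbon copper grids. Grids were negatively stained 1 min with 1% phosphotungstic acid and imaged by TEM at 80 kV.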

[9] = molecular target: Tubulin beta chain (Sus scrofa) (UniProt P02554); experiment: Effect on MAP-rich pig beta-tubulin polymerization at 40 ug/mL by microtiter plate-based light scattering assay
In short: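 MAP-rich porcine tubulin (70% β-tubulin, 30% MAPs) at 2 mg/mL with 1 mM GTP. Buffer was 80 mM PIPES·NaOH pH 7.0, 2 mM MgCl₂, 1 mM EGTA. Light scattering was followed as A340 continuously at 37 °C for 60 min, against a DMSO vehicle.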

[10] = system: Streptococcus pyogenes; experiment: Antimicrobial activity against Streptococcus pyogenes Strep A ATCC 19615 incubated for 24 hrs by broth microdilution method; type: functional; conditions: Strep A ATCC 19615, 24 h
In short: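 CLSI broth microdilution. Log-phase bacteria at 10⁵ CFU/mL were exposed to 2-fold serial dilutions (64 to 0.016 μg/mL) in cation-adjusted Mueller-Hinton broth, 5% defibrinated sheep blood added for Streptococcus. Incubated aerobically 24 h at 37 °C. Growth read as OD600; MIC taken as the lowest concentration giving 90% growth inhibition.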

Tubulin beta chain (Sus scrofa), sequence (P02554 whole entry): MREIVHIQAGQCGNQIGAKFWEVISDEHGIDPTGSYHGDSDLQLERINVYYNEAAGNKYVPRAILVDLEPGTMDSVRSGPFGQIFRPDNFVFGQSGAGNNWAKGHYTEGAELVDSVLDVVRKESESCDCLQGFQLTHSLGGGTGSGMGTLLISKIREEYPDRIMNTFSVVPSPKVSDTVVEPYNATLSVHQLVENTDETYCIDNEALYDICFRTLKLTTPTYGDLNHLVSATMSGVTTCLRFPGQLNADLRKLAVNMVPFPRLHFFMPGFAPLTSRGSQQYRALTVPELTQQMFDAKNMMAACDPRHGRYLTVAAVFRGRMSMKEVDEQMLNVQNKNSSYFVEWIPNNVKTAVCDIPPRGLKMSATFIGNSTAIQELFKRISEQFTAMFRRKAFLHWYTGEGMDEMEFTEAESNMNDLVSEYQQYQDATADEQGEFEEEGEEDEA

CC(C)(C)c1ccc(-c2cccc(CNC(=N)N)c2)cc1
Activity [1]: Dose-dependent effect
Kd [2]: 3.5 µM
Activity [3]: Active
Activity [4]: Active
Activity [5]: inactive
Activity [6]: Dose-dependent effect
Activity [7]: Active
Activity [8]: Active
Activity [9]: inactive
MIC [10]: 2 µg/mL (≈ 7.11 µM)
